These results are taken from ChEMBL document CHEMBL4382240, “Discovery of novel 2,5-dihydroxyterephthalamide derivatives as multifunctional agents for the treatment of Alzheimer's disease” (Bioorg Med Chem, 2018).

In general, inhibition refers to the share of the control response that was lost under treatment. In general, IC50 refers to the concentration at which inhibition is half-maximal.

For one data set, the species on record is Homo sapiens. The data set can be described thus: Anti-inflammatory activity in […] cells assessed as inhibition of LPS-stimulated NO release preincubated for 30 mins followed by LPS stimulation and measured after 24 hrs by Griess reagent based assay. The format is functional, cell-based. On the technique in general: The Griess reaction detects nitrite, a stable product of nitric oxide.

In data set [1] the target is T1, Acetylcholinesterase (Rattus norvegicus, UniProt P37136).
T1 sequence (P37136 whole entry): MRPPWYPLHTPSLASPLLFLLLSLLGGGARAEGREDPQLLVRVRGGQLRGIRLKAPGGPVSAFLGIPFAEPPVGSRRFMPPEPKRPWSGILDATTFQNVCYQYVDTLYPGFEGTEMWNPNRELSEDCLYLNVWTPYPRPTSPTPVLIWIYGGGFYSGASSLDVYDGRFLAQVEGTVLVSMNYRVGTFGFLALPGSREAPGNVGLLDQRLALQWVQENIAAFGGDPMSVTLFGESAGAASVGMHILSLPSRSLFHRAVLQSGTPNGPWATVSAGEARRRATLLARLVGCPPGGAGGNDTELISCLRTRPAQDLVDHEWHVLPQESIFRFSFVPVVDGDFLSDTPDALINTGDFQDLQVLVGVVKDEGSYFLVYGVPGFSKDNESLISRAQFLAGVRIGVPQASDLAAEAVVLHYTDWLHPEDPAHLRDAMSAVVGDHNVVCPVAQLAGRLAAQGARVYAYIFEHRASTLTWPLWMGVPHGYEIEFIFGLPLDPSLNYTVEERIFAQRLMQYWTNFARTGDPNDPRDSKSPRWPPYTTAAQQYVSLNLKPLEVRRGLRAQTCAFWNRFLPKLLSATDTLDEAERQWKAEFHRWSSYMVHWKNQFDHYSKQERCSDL
The data set can be described thus: Inhibition of rat cortex AChE using acetylthiocholine iodide as substrate after 15 mins by Ellman's method. On the technique in general: In Ellman's method for cholinesterases, released thiocholine reacts with DTNB.

For data set [2], the target named is Acetylcholinesterase (Electrophorus electricus, UniProt O42275). The data set can be described thus: Inhibition of electric eel AChE using acetylthiocholine iodide as substrate after 15 mins by Ellman's method.
Sequence of Acetylcholinesterase (Electrophorus electricus, UniProt O42275) (O42275 whole entry): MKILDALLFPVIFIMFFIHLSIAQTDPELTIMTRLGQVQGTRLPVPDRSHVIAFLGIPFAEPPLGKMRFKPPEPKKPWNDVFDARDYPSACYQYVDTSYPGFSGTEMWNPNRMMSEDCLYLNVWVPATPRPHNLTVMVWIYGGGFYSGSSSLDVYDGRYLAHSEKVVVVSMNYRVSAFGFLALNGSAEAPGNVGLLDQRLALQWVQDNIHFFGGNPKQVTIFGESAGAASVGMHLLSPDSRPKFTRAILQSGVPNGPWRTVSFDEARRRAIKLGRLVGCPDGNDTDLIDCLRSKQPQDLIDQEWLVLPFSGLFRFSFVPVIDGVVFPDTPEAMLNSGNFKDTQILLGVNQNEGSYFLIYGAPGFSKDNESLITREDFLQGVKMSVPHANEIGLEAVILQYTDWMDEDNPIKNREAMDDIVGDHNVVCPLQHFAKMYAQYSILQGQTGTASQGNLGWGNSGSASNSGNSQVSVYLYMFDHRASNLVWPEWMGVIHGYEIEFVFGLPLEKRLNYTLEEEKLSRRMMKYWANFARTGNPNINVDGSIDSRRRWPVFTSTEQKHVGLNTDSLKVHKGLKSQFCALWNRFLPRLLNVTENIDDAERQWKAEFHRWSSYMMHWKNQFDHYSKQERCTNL
A short description of data set [3]: Antioxidant activity assessed as trolox equivalent of APPH-induced radical scavenging activity at 5 uM preincubated for 15 mins followed by AAPH addition measured every minute for 90 mins by ORAC fluorescein assay. In kind it is functional. An outline of the steps:
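ORAC-FL in 75 mM phosphate buffer, pH 7.4. Fluorescein (150 nM final) and sample (tested at 1–10 µM) incubated 15 min at 37 °C. AAPH (12 mM final) then added, and fluorescence (ex 485/em 535 nm) read every minute for 90 min. Trolox standard 1–8 µM; result expressed as µM Trolox equivalent per µM compound. Duplicate wells; three independent experiments.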

Data set [4] addresses Acetylcholinesterase (Electrophorus electricus) (UniProt O42275). The data set can be described thus: Mixed-type inhibition of electric eel AChE at 2.5 to 10 uM preincubated for 15 mins followed by varying levels of acetylthiocholine iodide substrate addition by Lineweaver-Burk plot analysis.
Data set [5] is described as follows: Metal chelating activity assessed as compound-Fe2+ complex formation at 37.5 uM after 30 mins by UV spectrometry method. An outline of the steps: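 Compound and metal salt (CuCl2, ZnCl2, FeSO4 or AlCl3), each 37.5 µM final in methanol, incubated 30 min at room temperature. UV-vis spectra recorded from 200 to 600 nm and compared with the compound alone.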
Data set [6] in a line: Metal chelating activity assessed as mole fraction of compound required to show 1:2 stoichiometry for compound -Cu2+ complex at 37.5 uM after 30 mins by UV spectrometry method. The method, boiled down: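 Molar-ratio titration in methanol: compound fixed at 37.5 µM final, CuCl2 varied from 3.75 to 150 µM final. Spectra corrected by subtracting CuCl2 and compound alone. Absorbance at 274 nm plotted against mole fraction; stoichiometry taken from where the straight lines intersect.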

Data set [7] deals with T2, Amyloid-beta precursor protein (Homo sapiens, UniProt P05067). As to the kind of experiment: Inhibition of human amyloid beta (1 to 42) self-induced aggregation at 25 uM after 24 hrs by Thioflavin T based fluorometric assay relative to control. An outline of the steps: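 Aβ1-42 (25 µM final) incubated with compound (25 µM final) in 50 mM phosphate buffer, pH 7.4, for 24 h at 37 °C under a sealing film. ThT (5 µM) in 50 mM glycine-NaOH, pH 8.5, then added and fluorescence measured. Triplicate; mean ± SD of three independent experiments.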
T2 sequence (P05067 whole entry): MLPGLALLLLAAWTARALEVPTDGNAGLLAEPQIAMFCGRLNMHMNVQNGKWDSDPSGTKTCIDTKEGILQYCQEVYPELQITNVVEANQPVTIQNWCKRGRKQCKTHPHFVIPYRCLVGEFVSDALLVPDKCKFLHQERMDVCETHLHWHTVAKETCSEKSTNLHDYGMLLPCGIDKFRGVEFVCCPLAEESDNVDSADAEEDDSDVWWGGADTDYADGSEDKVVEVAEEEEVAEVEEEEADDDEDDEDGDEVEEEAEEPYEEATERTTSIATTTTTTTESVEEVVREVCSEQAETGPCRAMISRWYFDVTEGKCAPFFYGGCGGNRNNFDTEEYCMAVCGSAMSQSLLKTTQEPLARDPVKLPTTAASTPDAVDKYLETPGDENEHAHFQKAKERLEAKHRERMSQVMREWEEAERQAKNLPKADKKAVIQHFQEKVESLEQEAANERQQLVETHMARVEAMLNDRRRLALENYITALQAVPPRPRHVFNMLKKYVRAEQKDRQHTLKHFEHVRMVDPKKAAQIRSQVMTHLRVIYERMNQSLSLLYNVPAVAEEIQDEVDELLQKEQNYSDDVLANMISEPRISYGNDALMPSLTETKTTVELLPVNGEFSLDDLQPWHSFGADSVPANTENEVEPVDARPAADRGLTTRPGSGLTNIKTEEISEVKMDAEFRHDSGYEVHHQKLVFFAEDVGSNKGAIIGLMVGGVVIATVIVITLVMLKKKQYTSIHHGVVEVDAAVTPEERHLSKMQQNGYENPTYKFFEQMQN

A short description of data set [8]: Inhibition of Cu2+ induced human amyloid beta (1 to 42) aggregation at 25 uM after 24 hrs by Thioflavin T based fluorometric assay relative to control. The method, boiled down: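 Aβ1-42 (25 µM) and Cu2+ (25 µM) in HEPES buffer (20 mM, pH 6.6, 150 mM NaCl), with or without compound (25 µM final), incubated 24 h at 37 °C. ThT (5 µM) in glycine-NaOH, pH 8.5, added and fluorescence read. Triplicate; three independent experiments.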

Data set [9] deals with T2, Amyloid-beta precursor protein. The data set can be described thus: Inhibition of human amyloid beta (1 to 42) self-induced aggregation after 24 hrs by Thioflavin T based fluorometric assay. The method, boiled down:
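Self-induced Aβ1-42 aggregation (25 µM peptide) in phosphate buffer, pH 7.4, for 24 h at 37 °C with varying compound concentrations. Aggregation read by ThT fluorescence (5 µM ThT, glycine-NaOH pH 8.5).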

Data set [10] has the same target. The data set can be described thus: Disaggregation of self-induced preformed fibrils of human amyloid beta (1 to 42) at 25 uM after 24 hrs by Thioflavin T based fluorometric assay relative to control. The method, boiled down:
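Aβ1-42 diluted in HEPES buffer (20 mM, pH 6.6, 150 mM NaCl) and pre-aggregated 24 h at 37 °C. Compound (25 µM) then added for another 24 h at 37 °C on a sealed plate. Remaining fibrils read by ThT fluorescence in glycine-NaOH, pH 8.5. Triplicate; three independent experiments.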

The nature of data set [11]: Effective permeability of the compound in PBS/EtOH at 100 ug/ml after 18 hrs by PAMPA. In kind it is ADME. The following applies: read-out: Peff. Background: In PAMPA a lipid-coated filter parts donor from acceptor wells.
Data set [12] in a line: Cytotoxicity against […] cells assessed as decrease in cell viability up to 10 uM measured after 24 hrs by MTT assay. In kind it is cell-based. An outline of the steps: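 BV-2 cells grown 24 h, then treated with compound (0.5, 2.5, 10.0 µM) for 30 min, with or without LPS (1.0 µg/mL), for a further 24 h. MTT (5 mg/mL) added for 4 h, formazan dissolved in DMSO, A490 read. Viability given as percent of untreated cells. Triplicate wells; three independent experiments.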

Data set [13] is described as follows: Anti-inflammatory activity in […] cells assessed as inhibition of LPS-stimulated NO release at 2.5 uM preincubated for 30 mins followed by LPS stimulation and measured after 24 hrs by Griess reagent based assay relative to control. In kind it is functional. The following applies: BV-2. An outline of the steps: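 BV-2 cells cultured 24 h in DMEM (10% FBS, glutamine, pyruvate, pen/strep) at 37 °C, 5% CO2. Compound (DMSO stock diluted in PBS) added 30 min before LPS (1.0 µg/mL), then 24 h. Nitrite in supernatant measured by Griess reagent for 10 min at room temperature, A540, against a NaNO2 standard curve. Triplicate wells; mean ± SD of three independent experiments.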

A short description of data set [14]: Effect on TNFalpha release in […] cells up to 10 uM after 24 hrs by ELISA. In kind it is ADME, cell-based. An outline of the steps: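 BV-2 cells exposed to compound up to 10 µM with no added LPS. TNF-α in the medium measured by ELISA. Mean ± SD of three independent experiments.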

The source made the active and inactive calls. The calls are words filed in the database; no cut-off is given here.

Sequence of Acetylcholinesterase (Electrophorus electricus) (O42275 24-633 limits assumed): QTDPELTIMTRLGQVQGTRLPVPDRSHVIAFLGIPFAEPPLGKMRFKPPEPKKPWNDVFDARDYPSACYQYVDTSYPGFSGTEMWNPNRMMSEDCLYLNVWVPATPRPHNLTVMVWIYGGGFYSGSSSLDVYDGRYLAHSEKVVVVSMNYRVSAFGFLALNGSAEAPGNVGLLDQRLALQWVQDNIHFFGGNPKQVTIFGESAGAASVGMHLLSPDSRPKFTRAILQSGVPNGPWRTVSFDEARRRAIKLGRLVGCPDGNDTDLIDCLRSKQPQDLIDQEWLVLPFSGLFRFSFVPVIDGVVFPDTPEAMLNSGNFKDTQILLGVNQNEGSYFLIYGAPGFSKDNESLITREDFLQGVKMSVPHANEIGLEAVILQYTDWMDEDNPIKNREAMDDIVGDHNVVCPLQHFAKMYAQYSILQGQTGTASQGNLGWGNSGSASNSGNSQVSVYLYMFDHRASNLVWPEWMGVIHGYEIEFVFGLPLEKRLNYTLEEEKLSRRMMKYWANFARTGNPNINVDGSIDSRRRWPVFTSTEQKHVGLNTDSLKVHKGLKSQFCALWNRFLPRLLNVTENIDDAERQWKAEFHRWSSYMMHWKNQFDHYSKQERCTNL

For `CCN(CCCCNC(=O)c1cc(O)c(C(=O)NCCCCN(CC)Cc2ccccc2OC)cc1O)Cc1ccccc1OC`, the inhibition entry was “Dose-dependent effect” in the data set listed under Homo sapiens, 96.2% in [7] and 71.7% in data set [8]. Also, the values for the concentration for half-maximal inhibition (IC50) (against Acetylcholinesterase [1]; against Acetylcholinesterase [2]; in data set [9]) were 0.56 µM, 5.12 µM and 3.05 µM, respectively. In addition, the Activity in data set [3] was 0.97 equiv; in data set [6] it was 1.9 molar ratio; in data set [10], 75.2%; in data set [12] it was “Non-Toxic”; in data set [14], “Non-Toxic”. Also, the inhibition entry in [4] is “Active”. In addition, the outcome in data set [5] was Active. Besides, the Papp at 18 h, 100 ug/ml in data set [11] was 4.45 ×10⁻⁶ cm/s. Also, in [13], the inhibition at 2.5 µM stood at 30%.
